For 38 variants, yeast fitness results are on record in the RNAGym collection of RNA variant scans (doi:10.1126/science.aae0568).

B1: tRNA (parent)
chain: GUUCCGUUGGCGUAAUGGUAACGCGUCUCCCUCCUAAGGAGAAGACUGCGGGUUCGAGUCCCGUACGGAACG

This sample holds only a part of the variants without activity. A value given as a limit tells only on which side of the number the result lay.

The variants in the data set derive from B1. Nature of the data set: yeast fitness relative to wild type (ratio to wild type); higher = fitter; tRNA-Arg(CCU), competitive growth, 37 C, YPD. An outline of the steps:
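The tRNA-Arg(CCU) gene variants were made by chemical synthesis with a 3% per-site mutation rate at 69 sites and inserted at the native genomic locus of Saccharomyces cerevisiae. After pooling, the strains were competed in YPD at 37°C for 24 hours in six parallel replicates. Gene amplicons from the start population and each end population were read by 100-nucleotide paired-end sequencing, and Darwinian fitness relative to wild type was taken from genotype frequency changes. Genotypes needed ≥ 100 starting reads, and estimates < 0.5 were set to 0.5.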
GUUCCGUUGGCGUAAUGGUAACGCGUCUCCCUCCUAAGGAGAAGCCUGUGGGUUCGAGUCCCGUACGGACCG: the yeast fitness is 0.813.

With GUUCGGUUGGCGUAAUGGUACCGCGUCUUCGUCCUAAGGAGAUGACUGCGGGUUCGAGUCCCGUUCGGAACG, the yeast fitness is ≤ 0.5. The same measure for GUUCCGUUGGCGUAAUGGUGACGCGUCUCCCUCCUAAAGAGAAGACCGCGGGUUCGAGUCCCGUACGGAACG: 0.685.

On to GUUCCGUUGGCGUAAUAGUAACGGGUGUCCCUCCUAAGGAGAAGACUGCGGGUUCGAGUCCCGUACGGCACG, for which the yeast fitness was ≤ 0.5. GUUCCGUUGGCGUAAUGGAUACGCGUCUCCCUCCUAAGGAGAAGACUGCGCGUUCGAGUCCCGUACGGAACG: the yeast fitness was found to be 0.836.

For the variant GUUCCGUUGGCGUAAGGGUAACGCGUCUCCCUCCUAAGGAGAAGACUGCGGGUUCGAGUCCCGUACGGAGCG, the yeast fitness worked out at 1.03. Take GUUGCGUUGGCGUAAUGGUAACGCGUCUCCCUCCUAAGGAGAAACCUGCGGGUUCGAGUCCCGUACGGAACG: the yeast fitness was ≤ 0.5. The same measure for GUUCCGUUGGCGUUAUGGUAACGCGUCACCCUCCUAAGGAGAAGACUGCGGGUUCGAGUCCCGUACGGAACG: 0.579; for GUUCCGUUGGCGUAAUGGUCACGCGUCGCCCUCCUAAGGAGAAGACCGCGGGUUCGAGUCCCGUAUGGAACG: ≤ 0.5. With GUUCCGUUGGCGUAAUGGUAACGCGUCUCCCUCCCAAGGAGAAGACUACGGGUUCGAGUCCCGUACGGAACG, the yeast fitness is 0.937.

Turning to GUUCCGUUGGCGUAUUGGUAACGCGUAUCCCUCCUAAGGAGACGACUGCGGGUUCGAGUCCCGUACGGAACG, the yeast fitness came out at 0.592. Take GUUCCGUUGGCGUAACGGUAUCGCGUCUACCUCCAAAGGAGAUGACUGCGGGUUCGAGUCCUGUACGCAACG: the yeast fitness was ≤ 0.5. For GUUCUGUUGGCGUAAUGGUAGCGCGUCUCCCUGCUAAAGAGAAGACUGCGGGUUCGAGUACCGUACGGAACG, the yeast fitness is ≤ 0.5. The same measure for GUUCCGUAGGCGUUAUGGUAAUGCGUCUCCCUCCUAAGGAGAAGACUGCGGGUUCGAGUCCCGUACGGAACG: 0.592; for GUUCCGUUGGCGUAAUGGUAACGCGCCUCCCUCCUAAGGAGAAGACUGCGGGUUGGAGUCCCGUACGGAACG: 0.59. For GUUCAGUUGGCGUAAUGGUUACGCGUCUCCCUCCUAAGGAGAAGACUGCGGGUUCGAGUCCCGUGCGGAACG, the yeast fitness came out at 0.591. The same measure for GUUCCGUUGGCGUAAUGGUAACCGGUCUCCCUCGUAAGGAGAAGACUGCGGGUUCGAGUCCCGUACGGAACG: ≤ 0.5. Take GUUCGGUUGGCGUAAAGGUACCGCGUCUCCCUCCUACGGAGAAGACUGCGGGUUCGAGUCCCGUACGAAACG: the yeast fitness is ≤ 0.5.

Consider GUUCCGUUGGCGCAAUGGUAACGCGUCUCCCUCCUCAGGAGAAGACUGCGGGUUCGAGUCCCGUACUGAACG, for which the yeast fitness is 0.637. The same measure for GUUGCGUUCGCGUAAUGGUAACGCGUCUCCCUGCUAAGGAGAAGACUGCGGGUUCGAGUCCCGUAUGGAACG: 0.72. Turning to GAUCGGUUGGCGUAAUGGUAACGCGUCUCCCUCCUAUGGAGAAGACUGUGGGUUCGAGUCUCGUACGGAACG, the yeast fitness was ≤ 0.5. The same measure for GUUCCGUUGGCGAAAUGGUAACGUGUCUCCCUCCUAAGGAUAAGACCGCGGGUUCGAGUCCCGUACGGAACG: ≤ 0.5; for GCUCCGUUGGCGUAAUGGCAACGCGUCUCCCUCCUAGGGAGAAGACUGAGGGUUCGAGUCCCGUACGGCACG: ≤ 0.5. The same measure for GUUCCGUUGGCGUAAUGGUACCGCGUCUCCCUCCUAAGGAGAAGACUGCGGGUUCGACUUCCGUAGGGAACG: ≤ 0.5. In the case of GUUCCGUUGGCGUAAUCGUAACCCGUCUCCCUCCUAAGGAGAUGACUGAGGGUUCGAGUCCCGUACGGAACG, the yeast fitness is 0.613. The same measure for GUUCCGUUGGAGUAGUGGUAACGCGUCUCCCUCCUAAGGAGAAGACUGUGGGUUCGAGUCCCGUAUGGAACG: ≤ 0.5. With GUUCCGUUGGCGUAAUGGCAAGGCGUCUCCCUCCUAAGGAGAAGACUGCGGGUUCGAGUCCCGUACGGAUCG, the yeast fitness amounted to 0.743. The same measure for GAUCCGUUGGCGUAAUGGUAACGCGUCUCCCUCCUAAGGAGAAGACUGCGGGUUCGAGUCCCGAACGGAACG: 0.855; for GUUCCGUGGGCGUAAUGGUAACGCGUCUCCCUCCUAAGGAGGAGACUGCGGGUUCGGGUCCCGUACGGAACG: ≤ 0.5; for GUUCUGUUGGCGUAAGGGUAACGCGUCUCCCUCCUAAGGAGAAGACUGCGGGUUCGAGUCCCGCACGGAACG: 0.932. As for GUUCCGUUGGAGUAAUGAUAACGCGUCUCCCUCCUUAGGACAAGACUGCGGGUUUGAGUCCCGCACGGAACG, the yeast fitness was ≤ 0.5.

As to GUUCCGUUGGCGUAAUGGUAACGCGUCUUCCUCCCACGGAGAAGACUGCGGGUUCGAGUCCCGUGAGGAACG, the yeast fitness was ≤ 0.5. With GGUUCGUCGGCGUAAUGGUAACGCGUCUCCCUCCUAAGGAGAAGACUGCGGGUUCGAGUCCCGUACGGAACG, the yeast fitness came to 0.732. The same measure for GUUUCGUUGGCGUAAAGGUAACGCGUCUCCCUCCUAAGGAGAAGACUGCGGGUUCGAGUCCCGUACGGAACG: 0.993; for GUUCCGUUGGCGUAAUGAUAACGCGUGUCCCUCCUAAGGAGAAGACUGCGGGUUCGAGUCCCGUACGGAACG: ≤ 0.5.

Turning to GUUCCGUUGGCGUAAUGGUAACGCGUCUCCCUCCUAAGGAGGAGACUGCGGGUUCGAGUACCGUACGGAACG, the yeast fitness worked out at 0.512. The same measure for GUUCCGUUGGCGUAAUGGUAACGCGUCUCCCUCCUGAGGAGAAGACUCCGGGUUCGAGUCCCGUACGGAACG: 0.905. As for GUUCCGUUGGCGUAAUGGUAACGCCUCUCCCUCCUAAGGAGAAGACUGCGGGUUCGAGCCCCGUACGGAACG, the yeast fitness amounted to 0.932.
